Measurements from ChEMBL document CHEMBL2396611, “Synthesis and mechanism of hypoglycemic activity of benzothiazole derivatives” (J Med Chem, 2013).
Values after ≈ are worked out from the molar mass of the structure shown. Active and inactive are the calls of the source. The rule behind the calls is not given here.

Columns and labels:
[1] = Lipophilicity, log P of the compound; format: physicochemical; conditions: octanol/water
[2] = molecular target: 5'-AMP-activated protein kinase catalytic subunit alpha-2 (Homo sapiens) (UniProt P54646); test: Activation of human recombinant AMPK at 20 uM after 30 mins relative to control
5'-AMP-activated protein kinase catalytic subunit alpha-2 (Homo sapiens), sequence (P54646 whole entry, looked up): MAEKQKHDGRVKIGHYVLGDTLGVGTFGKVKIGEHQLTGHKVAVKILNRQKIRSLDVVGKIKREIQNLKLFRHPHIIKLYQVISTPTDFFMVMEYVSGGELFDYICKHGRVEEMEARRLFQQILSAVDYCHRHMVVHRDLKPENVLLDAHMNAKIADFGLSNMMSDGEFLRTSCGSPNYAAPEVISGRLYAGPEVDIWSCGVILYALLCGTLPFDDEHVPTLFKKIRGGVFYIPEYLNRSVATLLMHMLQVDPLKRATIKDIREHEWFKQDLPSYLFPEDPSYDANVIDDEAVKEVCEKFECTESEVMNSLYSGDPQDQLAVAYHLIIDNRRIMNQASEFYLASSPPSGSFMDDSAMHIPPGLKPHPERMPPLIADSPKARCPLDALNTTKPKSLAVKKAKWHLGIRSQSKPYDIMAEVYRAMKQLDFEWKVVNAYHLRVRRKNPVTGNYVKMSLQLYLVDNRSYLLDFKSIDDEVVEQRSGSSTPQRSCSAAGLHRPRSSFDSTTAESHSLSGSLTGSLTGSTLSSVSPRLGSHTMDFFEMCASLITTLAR
Procedure, shortened: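 Recombinant human full-length AMPK assayed with a commercial luminescent kit. Compound at 20 μM or DMSO vehicle (1% v/v) added to the reaction mix for 30 min at ambient temperature. Activity read by luminometer against a calibration curve; basal activity with DMSO set as 100%.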

[3] = system: L6; test: Activation of AMPKalpha in rat L6 cells assessed as phosphorylation at Thr172 at 150 uM after 4 hrs by Western blot analysis relative to control; format: cell-based
Procedure, shortened: (§1)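 L6 myotubes treated 4 h with increasing compound concentrations (5 to 150 μM) or DMSO. Whole-cell lysates immunoblotted for pThr172-AMPKα, AMPKα and α-tubulin; phosphorylation expressed relative to DMSO-treated control.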

[4] = system: L6; test: Increase of [3H]dGlc uptake in rat L6 cells after 5 hrs in presence of AMPK inhibitor compound C; format: functional, cell-based
Procedure, shortened: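 Differentiated L6 myotubes held 24 h in αMEM with 2% FCS and 23.0 mM D-glucose, then serum-free medium with 0.5% BSA for 4 h. Compound C (5 µM) added 5 h before the uptake assay, alongside 25 µM test agent. Cells rinsed in PBS, then given 0.1 mM dGlc with 1.3 µCi/mL [3H]dGlc in PBS pH 7.4 for 5 min at room temperature. Lysed in 0.1% SDS and counted by scintillation; n=6.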

[5] = molecular target: 5'-AMP-activated protein kinase catalytic subunit alpha-2 (Rattus norvegicus) (UniProt Q09137); test: Activation of AMPK in rat L6 cells assessed as ACC phosphorylation at Ser79 at 25 uM after 3 hrs by Western blot analysis relative to control; format: cell-based
5'-AMP-activated protein kinase catalytic subunit alpha-2 (Rattus norvegicus), sequence (Q09137 whole entry): as the sequence (P54646 whole entry, looked up) above, with M114V, H150Q, V241I, S348T, S355M, F502V, T505S, S509N, V528A, T549A counted along it
Procedure, shortened: (§2)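 Fully differentiated L6 myotubes, preincubated 3 h with or without 5 μM Compound C. Test agents: compound at 25 μM for 3 h, sorbitol 250 mM for 40 min, AICAR 4 mM for 30 min. Whole-cell lysates probed by Western blot for pSer79-ACC, ACC, pThr642-AS-160, AS-160 and α-tubulin; band densities summarized, n=3, vs respective controls.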

[6] = system: Mus musculus; test: Antidiabetic activity in KKAy mouse assessed as reduction of blood glucose level at 30 to 75 mg/kg, sc bid for 4 days measured on day 3 relative to control; format: functional; design: scale not given: the % may be the effect or the level left; conditions: dose mg/kg 30-75; route subcutaneous
Procedure, shortened: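 Hyperglycemic KKAy mice injected s.c. twice daily for 4 days with compound at 30 or 75 mg/kg suspended in sesame oil; controls received sesame oil (150 µl). Blood glucose measured at the indicated times, with day-zero levels taken as 100%. n=10 per group, mean ± SEM, compared with oil-treated group.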

[7] = molecular target: T1, Cytochrome P450 1A2 (Homo sapiens, UniProt P05177); test: Inhibition of CYP1A2 (unknown origin) by luminescent based assay; format: ADME
T1 sequence (P05177 whole entry): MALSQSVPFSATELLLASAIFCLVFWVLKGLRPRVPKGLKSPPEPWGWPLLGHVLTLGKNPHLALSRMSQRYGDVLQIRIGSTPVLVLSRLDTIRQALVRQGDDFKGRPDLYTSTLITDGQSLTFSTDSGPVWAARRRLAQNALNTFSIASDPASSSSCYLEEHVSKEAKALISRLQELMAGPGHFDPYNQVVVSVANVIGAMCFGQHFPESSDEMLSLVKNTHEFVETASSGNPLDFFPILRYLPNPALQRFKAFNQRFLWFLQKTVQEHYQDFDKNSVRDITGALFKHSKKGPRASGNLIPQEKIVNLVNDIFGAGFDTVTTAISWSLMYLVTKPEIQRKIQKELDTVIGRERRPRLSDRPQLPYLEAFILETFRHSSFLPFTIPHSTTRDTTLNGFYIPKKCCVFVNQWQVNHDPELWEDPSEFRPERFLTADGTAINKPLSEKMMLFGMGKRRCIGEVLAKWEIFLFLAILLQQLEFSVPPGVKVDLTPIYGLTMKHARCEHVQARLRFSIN

[8] = system: Mus musculus; test: Antidiabetic activity in po dosed KKAy mouse assessed as reduction of blood glucose level; format: functional, organism-based
[9] = molecular target: 5'-AMP-activated protein kinase catalytic subunit alpha-2 (Rattus norvegicus) (UniProt Q09137); test: Increase in AMPK-mediated myc-tagged GLUT4 translocation in rat L6 cell plasma membrane at 25 uM after 5 hrs by colorimetric analysis
Procedure, shortened: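 L6 lines stably carrying GLUT4myc or GLUT1myc, treated 5 h with test agent or DMSO; insulin given for 30 min. Live myotubes incubated with rabbit anti-c-Myc (1:200), washed, fixed in 3% formaldehyde, then HRP anti-rabbit IgG (1:2000). Developed with OPD and read at 492 nm to give relative surface transporter abundance.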

[10] = Half life in BALB/c mouse liver microsomes at 2 uM; format: ADME, Microsome
[11] = system: Mus musculus; test: Toxicity in overnight fast KKAy mouse assessed as reduction of daily food intake at 30 to 75 mg/kg, sc bid for 2 days; format: organism-based; design: dose 30-75 mg/kg, route subcutaneous; conditions: in vivo, 48 h
Procedure, shortened: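 Hyperglycemic KKAy mice given 30 or 75 mg/kg s.c. twice daily as a suspension in sesame oil; controls received oil (150 µl). Daily food intake recorded over the 2-day treatment; n=10 per group, mean ± SEM.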

[12] = molecular target: 5'-AMP-activated protein kinase catalytic subunit alpha-2 (Rattus norvegicus) (UniProt Q09137); test: Activation of AMPK in rat L6 cells assessed as increase of [3H]dGlc uptake after 5 hrs in presence of Akt/PKB inhibitor 1,3-dihydro-1-(1-((4-(6-phenyl-1Himidazo[4,5-g]quinoxalin-7-yl)phenyl)methyl)-4-piperidinyl)-2H-benzimidazol-2-one trifluoroacetate salt hydrate; format: cell-based
Procedure, shortened: (§3)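 Myotubes treated with compound, insulin or vehicle in the absence or presence of 100 nM wortmannin or 100 nM Akt/PKB inhibitor, each added 30 min before compound or insulin. Compound C 5 μM was added 5 h before the uptake assay. Rate then measured by the standard 5-min [3H]dGlc uptake assay.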

[13] = Solubility of the compound in water; format: physicochemical; conditions: buffer
[14] = molecular target: 5'-AMP-activated protein kinase catalytic subunit alpha-2 (Rattus norvegicus) (UniProt Q09137); test: Activation of AMPK in rat L6 cells assessed as ACC phosphorylation at Ser79 at 250 mM after 40 mins by Western blot analysis relative to control; format: cell-based; procedure, shortened: as §2
[15] = system: L6; test: Activation of AMPKalpha in rat L6 cells assessed as phosphorylation at Thr172 at 100 uM after 1 hr by Western blot analysis; format: cell-based
Procedure, shortened: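 L6 myotubes exposed for the indicated times to test compound (100 μM in the first series; 50–150 μM in the second) or 4 mM AICAR. Whole-cell lysates immunoblotted for pThr172-AMPKα, AMPKα and α-tubulin; band densities from three independent experiments vs respective controls.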

[16] = system: L6; test: Activation of AMPKalpha in rat L6 cells assessed as phosphorylation at Thr172 at 5 uM after 4 hrs by Western blot analysis relative to control; format: cell-based; procedure, shortened: as §1
[17] = molecular target: 5'-AMP-activated protein kinase catalytic subunit alpha-2 (Rattus norvegicus) (UniProt Q09137); test: Activation of AMPK in rat L6 cells assessed as increase of [3H]dGlc uptake after 5 hrs in presence of PI3K inhibitor wortmannin; format: cell-based; procedure, shortened: as §3
[18] = system: L6; test: Activation of AMPKalpha in rat L6 cells assessed as phosphorylation at Thr172 at 150 uM after 4 hrs by Western blot analysis; format: cell-based; procedure, shortened: as §1
[19] = system: L6; test: Activation of AMPKalpha in rat L6 cells assessed as phosphorylation at Thr172 after 4 hrs by Western blot analysis; format: cell-based

logP [1]: 4.34 | fold change (FC) [2]: 4.3 | fold change (FC) [5]: 1.75 | inhibition (INH) [7]: Not Active | Activity [9]: Active | half-life at 2 µM [10]: 2.4 min | Activity [12]: Active | solubility [13]: 12.1 µM (≈ 4.33 µg/mL) | fold change (FC) [14]: 2.56 | Activity [17]: Active
SMILES: CCOc1ccc2nc(SCc3nc4ccccc4s3)sc2c1
fold change (FC) [3]: 7.6 | Activity [4]: inactive | Activity [6]: 50% | Activity [8]: inactive | Activity [11]: Non-toxic | Activity [15]: Active | fold change (FC) [16]: 2 | fold change (FC) [18]: 7.6 | Activity [19]: Dose-dependent effect
